Compound activity from PubChem.
Runt-SMMHC FRET – blocks binding of human RUNX1 Runt domain to CBFb-SMMHC. Q01196+Q13951. Cerulean-Runt/Venus-CBFb-SMMHC FRET ratio 530/480, 1 h. inhibition, % at 20 µM. hit rate 0.74% among 220,000;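 active = mean inhibition across duplicate retests at 20 µM reaching about 50%, limit read from the data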;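 note: 0% = DMSO wells and 100% = wells with excess untagged CBFb-SMMHC; inhibitors lower the FRET ratio by blocking Runt binding to CBFb-SMMHC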
Target sequence (Q01196 whole entry, looked up, the tested form may be a part): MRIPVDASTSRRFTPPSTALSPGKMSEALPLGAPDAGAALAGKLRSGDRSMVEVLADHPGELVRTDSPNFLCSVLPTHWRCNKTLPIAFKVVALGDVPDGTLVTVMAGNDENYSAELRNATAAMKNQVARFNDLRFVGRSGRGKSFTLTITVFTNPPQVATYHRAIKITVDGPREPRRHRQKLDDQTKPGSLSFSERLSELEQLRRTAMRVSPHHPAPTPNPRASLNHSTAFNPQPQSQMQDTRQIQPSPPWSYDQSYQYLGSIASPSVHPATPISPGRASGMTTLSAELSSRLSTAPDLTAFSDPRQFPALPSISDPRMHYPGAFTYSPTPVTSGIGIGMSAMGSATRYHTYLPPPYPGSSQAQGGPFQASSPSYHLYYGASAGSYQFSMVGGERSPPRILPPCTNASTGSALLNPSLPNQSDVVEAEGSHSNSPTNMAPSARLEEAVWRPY
Target sequence (Q13951 whole entry, looked up, the tested form may be a part): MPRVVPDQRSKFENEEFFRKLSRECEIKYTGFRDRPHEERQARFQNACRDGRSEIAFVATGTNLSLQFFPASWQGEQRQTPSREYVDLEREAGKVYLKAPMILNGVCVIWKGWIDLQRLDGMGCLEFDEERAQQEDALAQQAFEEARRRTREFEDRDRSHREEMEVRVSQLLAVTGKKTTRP
RanGTP-Imp inh – disruptors of Ran-importin-beta complex formation – biochemical, FRET, CFP-Ran, YFP-importin-beta, homogeneous, primary screen. cell-free CFP-Ran/YFP-importin-beta FRET ratio. inhibition, % (no concentration beside the values). hit rate 1.1% among 300,000. AID 2216;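 active = more than half of the replicate wells show a fall in the fluorescence ratio signal beyond about 16%, limit read from the data, passing the limit was not always enough; inconclusive = exactly half of the replicate wells pass the set limit; inactive = fewer than half of replicates pass the limit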;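 note: 0% = DMSO wells and 100% = Ran loaded with GDP instead of GTP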
Runt-CBFb FRET – Runt domain-CBFb interaction inhibition. Cerulean-Runt/Venus-CBFb FRET ratio 530/480, 1 h. hit rate 0.46% among 220,000. inhibition, % at 20 µM. AID 1496;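 active = inhibition over about 50% at 20 µM in the single-dose screen, limit read from the data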;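 note: 0% = DMSO wells and 100% = excess unlabeled CBFb competitor control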
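test system = Cerulean-Runt domain fusion protein, energy donor | probe or stimulus = Venus-CBFb binding partner, 100 nM | incubation = two 1 h room-temperature incubations shielded from light | detection = fluorescence energy transfer, 422 nm excitation, 530/480 nm emission | measure = loss of energy transfer signal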
Hck-Nef inh – inhibitors of human Hck kinase activated by Nef | AID 463187 | inhibition, % at 20 µM | P08631 | hit rate 0.68% among 220,000 | Recombinant Hck-YEEI plus Nef, Z-Lyte FRET kinase assay;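 active = Hck-Nef kinase inhibition above about 50%, limit read from the data; inactive = inhibition below that limit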;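 note: 0% = DMSO with Hck plus Nef and 100% = Hck alone without Nef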
PfM18AAP inh – PfM18AAP enzyme inhibition; hit rate 1.2% among 290,000; recombinant PfM18AAP, H-Glu-NHMec fluorogenic cleavage; inhibition, % at 7.35 µM; AID 1822;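 active = inhibition above the campaign mean inhibition over all tested compounds plus 3 SD, cut at about 28% in these data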;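 note: 0% = plate median of test compound wells and 100% = 2 mM ZnCl2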
RBBP9 inhibitor – blocks human serine hydrolase RBBP9; O75884; recombinant RBBP9, FP-Rh probe fluorescence polarization; inhibition, % at 7.94 µM; hit rate 0.2% among 220,000;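 active = inhibition above the campaign mean of all tested compounds plus 3 SD, cut at about 14% in these data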;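 note: plate controls were DMSO wells with RBBP9 for no effect and wells lacking RBBP9 protein for full effect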
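Material: RBBP9 protein. Amount: RBBP9 at 2.5 µM in dispensed solution, before mixing. Schedule: 30 min then 45 min, 25 °C. Medium: Tris buffer pH 8.0, NaCl, Pluronic. Measured by: fluorescence polarization. Measure: percent inhibition from mP, scaled between DMSO and no-protein wells. Replication: one well per compound.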
Hck-Nef confirm – Hck-Nef kinase inhibition, confirmation; AID 463188; hit rate 28% among 1,300; shares compounds with Hck-Nef inh; Recombinant Hck-YEEI:Nef, Z-Lyte FRET kinase assay; calls only at 10 µM;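 active = average inhibition of at least 50%, with Z-scores no higher than 3 in both the phospho-tyrosine peptide and fluorescence counterscreens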
* hit, by the source's call; i = inactive; ? = inconclusive; . = no result shown; + = active, no number. An excerpt weighted towards active compounds, which were near 2.9% of everything screened.

SMILES | Runt-SMMHC FRET | RanGTP-Imp inh | Runt-CBFb FRET | Hck-Nef inh | PfM18AAP inh | RBBP9 inhibitor | others
CCOC(=O)CNC(=S)SC | 0.7 | -3.3 | 2.1 | 15.3 | -0.3 | -5.8
Cc1ccc(/C=c2\sc3nc(-c4ccccc4Br)nn3c2=O)o1 | 0.8 | -0.7 | 25.3 | 6.2 | 13.8 | 4.8
COc1ccc(CSc2nnc(-c3ccncc3)n2C)cc1F | . | -2.1 | . | . | -10.8 | .
N=C1/C(=C/c2ccc(-c3cccc(C(=O)O)c3)o2)C(=O)N=C2SC=C(c3ccccc3)N12 | -97.1 | -7.1 | -34.6 | 90.6* | 12.6 | -5.1 | Hck-Nef confirm=+
CCN1C(=O)/C(=C\c2ccc(-c3ccc([N+](=O)[O-])cc3OC)o2)SC1=Nc1cccc(C(=O)O)c1 | 35.8 | 1.6 | 34.6 | 69.9* | 4.2 | -1.6 | Hck-Nef confirm=i
COc1cc(/C=N/NC(=O)/C(=C\c2ccc3c(c2)OCO3)NC(=O)c2ccccc2)ccc1O | -7.1 | 1.2 | 0.8 | 3.3 | 8.6 | -8.9
COc1cccc(NC(=O)CN(C)C(=O)/C=C/c2ccc3ccccc3n2)c1 | . | 6.8 | . | . | . | .
Cc1ccc(SCC(=O)OC(C)C(=O)NCc2ccccc2)cc1C (stereo unspecified) | . | -0.2 | . | . | . | .
O=C1N=C(N2CCN(c3ccccc3)CC2)S/C1=C/c1ccco1 | 2.4 | -1.0 | -1.1 | 52.2* | 8.5 | -2.8 | Hck-Nef confirm=i
Cc1[nH]nc2c1C(c1ccc3c(c1)OCO3)C(C#N)=C(N)O2 (stereo unspecified) | -0.8 | 4.8 | 2.3 | -1.1 | 11.3 | -6.7
O=C(O)CC1CCS(=O)(=O)C1 (stereo unspecified) | 5.3 | -1.9 | -1.5 | 0.8 | 1.3 | 0.3
Cc1cc(=O)oc2cc(OCC(=O)N3CC[C@@]4(O)CCCC[C@H]4C3)c(Cl)cc12 | . | -0.4 | . | . | 0.3 | .
C=CCn1c(SCC(=O)Nc2sccc2C#N)nc2sc(C)c(C)c2c1=O | 3.6 | 3.7 | -0.4 | 63.3* | 2.8 | -10.2 | Hck-Nef confirm=+
Cc1cccc(NC(=O)CSCC(=O)OCc2ccccn2)c1 | . | 0.8 | . | . | . | .
Cc1oc(-c2ccccc2F)nc1CS(=O)CC(=O)NC1CC1 (stereo unspecified) | . | -0.1 | . | . | -10.6 | .
Cc1ccc(C)c(CN2CCSCC2)c1 | . | 7.8 | . | . | 1.8 | .
N=c1c(S(=O)(=O)c2ccccc2)cc2c(=O)n3ccccc3nc2n1CCN1CCOCC1 | . | . | . | 23.8 | -5.0 | 1.6
CN(Cc1ccccc1F)C(=O)c1ccccc1Sc1ccccc1C#N | . | -1.9 | . | . | -4.5 | .
Nc1ccc2nc(-c3ccccc3)c(-c3ccccc3)nc2c1 | . | -14.0 | . | . | 26.2 | .
Oc1c(Br)cc(Br)cc1/C=N/n1c(-c2ccccc2)n[nH]c1=S | . | -6.3 | . | . | 14.9 | .
CCOC(=O)c1cc(-c2ccccc2)sc1NC(=O)COC(=O)c1cccc(S(N)(=O)=O)c1 | -55.6 | -2.1 | -49.3 | 57.6* | 0.4 | 0.4 | Hck-Nef confirm=+
Cc1ccc2cc(C#N)c(N3CCCN(C(=O)c4cnccn4)CC3)nc2c1 | . | 6.2 | . | . | -0.1 | .
CCOC(=O)c1c(NC(=O)/C=C/C(=O)O)sc(C)c1-c1ccc(F)cc1 | 1.1 | -3.4 | -1.4 | 51.3* | 6.8 | 11.1 | Hck-Nef confirm=+
CC1Cc2cc(S(=O)(=O)N3CCC(C(=O)N(C)Cc4ccccc4)CC3)ccc2N1C(=O)C1CC1 (stereo unspecified) | . | 1.2 | . | . | -8.8 | .
Cc1c(Cl)cccc1NS(=O)(=O)c1ccc2c(c1)C1C=CCC1C(c1ccc(C(=O)O)cc1)N2 (stereo unspecified) | -131.0 | . | -21.2 | 63.0* | 6.2 | 5.0 | Hck-Nef confirm=+
S=C(c1ccc(Br)cc1)N1CCCC1 | . | 2.2 | . | . | -10.2 | .
CCOC(=O)c1sc(N2N=C(C)C(N=Nc3cccc(C)c3)C2=O)nc1C (stereo unspecified) | -8.1 | -0.4 | -1.9 | 99.9* | -2.2 | -5.0 | Hck-Nef confirm=+
CCOC(=O)c1ccc2c(c1)C1C=CCC1C(C(=O)O)N2 (stereo unspecified) | 1.3 | . | 2.9 | 59.2* | 4.1 | 6.9 | Hck-Nef confirm=+
CC/C(C)=N/Nc1nc(-c2cc3cccc(OC)c3oc2=O)cs1 | -13.9 | 0.3 | 10.6 | 57.2* | 20.2 | 9.2 | Hck-Nef confirm=i
CCN1CCN(C(=O)C(C)Nc2cc(Cl)c(OC)cc2OC)CC1 (stereo unspecified) | -26.3 | ? | -2.2 | 7.8 | -0.1 | 9.2
